Sampled rows, rich in hits. Any-hit rate of the full collection: about 3.1%.
Env fusion inh: inhibitors of HIV Env-mediated cell fusion; HeLa-JRFL Env/CEM21 cell fusion, luciferase; inhibition, % at 12.3 µM; hit rate 1.1% among 360,000;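 active means mean replicate inhibition score of at least 50 and every replicate individually at or above 50; inconclusive means only one of the two criteria met; inactive means mean below 50 and not all replicates reaching 50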;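 further: 0% = plate neutral controls and 100% = maraviroc near 300 nM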
miR-122 sensor: inhibitors of miR-122 in Huh7 cells; Huh7 miR-122 Renilla luciferase sensor, 48 h; neutral wells = 0, positive control = 100; activation (reporter increase), % at 12.5 µM; hit rate 0.3% among 340,000; AID 602342;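 active means mean replicate activation score at least 90 and every replicate individually at or above 90; inconclusive means only one of the two criteria met; inactive means neither criterion met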;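 further: higher luciferase means less miR-122 activity so hits act as miR-122 inhibitors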
Cneo AK release: causes C. neoformans cell lysis; adenylate kinase release luminescence, 4 h; normalised: neutral wells 0, clomiphene wells 100; lysis activity, % at 15 µM; hit rate 0.2% among 360,000; AID 651654;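 active means mean lysis activity across replicates of at least 80%, whatever share of replicates individually reach that level; inactive means mean lysis activity below 80%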
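Schedule: static 4 h at 37 °C with compound, 1 h detection; system: C. neoformans cells; benchmarks: Clomiphene as positive control; buffer or medium: fresh YPD medium; measure: luminescence rise reflecting yeast cell lysis; measured by: luminescent adenylate kinase detection reagent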
INS-1E GSIS act: primary screen for activators of insulin secretion dependent on glucose, INS-1E cells, GLuc reporter luminescence | INS-1E GLuc reporter insulin secretion, 2-3 h | activation, % at 16.6 µM | hit rate 0.61% among 370,000 | AID 743287;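 active means lowest replicate activation of at least 40%, so every replicate reaches that level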;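 further: 0% = median of neutral control wells and 100% = median of IBMX positive control wells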
Ecoli rRNA inh: inhibits bacterial ribosomal RNA function over humanized ribosomes. E. coli WT GFP vs humanized-ribosome RFP mutants, fluorescence, 24 h; stronger effect = lower value; DMSO median 0, no signal -100. GFP signal change (wild-type ribosome), % (test concentration not listed). hit rate 1.6% among 350,000;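 active means significant combined selectivity score with lowered wild-type GFP, culture density cut under 30%, mutant RFP and density less affected; inactive means any of these conditions unmet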
CFTR F508del cor: CFTR F508del correction in bronchial cells; CFBE cells, YFP halide quenching; stimulated with forskolin plus potentiator P3; % fluorescence drop versus neutral controls; activity (quench increase), % at 7.58 µM; hit rate 0.36% among 350,000; AID 720511;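 active means mean added fluorescence quench of at least 8% versus neutral control, with both replicates also reaching 8%; inconclusive means only one of the mean or replicate conditions met; inactive means mean below 8% and not both replicates reaching 8%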;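 further: cells transiently co-express mutant CFTR-F508del with the halide-sensitive YFP; corrector assay measuring rescue of mutant channel to the surface after 24 h compound exposure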
AID977621: growth inhibition of wild-type GFP E. coli, dose response, H69 mutant RFP, cherry-pick | 1,900 tested, under 10 active | activity change, negative = inhibition at 50 µM | shares compounds with Ecoli rRNA inh | AID 977621 | E. coli wild-type GFP strain growth, fluorescence, 24 h;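 active means Wild-type ribosome reporter drop at least double the humanized mutant ribosome reporter drop, growth loss under a set limit; inconclusive means no clear call, values can overlap the other calls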;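 further: wild-type GFP and H69 mutant RFP strains grown together 50/50 in each well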
AID977628: E. coli growth inhibition, wild-type GFP versus h24 humanized RFP strain, dose response, h24 mutant RFP vs wild-type GFP, cherry-pick | shares compounds with Ecoli rRNA inh | E. coli WT GFP strain growth, fluorescence, 24 h | activity change, negative = inhibition at 50 µM | 1,900 tested, under 10 active | AID 977628;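 active means compound lowering the normal-ribosome reporter at least twice as much as the humanized-ribosome reporter, growth loss under a set limit; inconclusive means no clear call, values can overlap the other calls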;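 further: wild-type GFP and h24 humanized RFP strains co-cultured 1 to 1 per well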
Starred values were filed as active, the others as inactive; u = inconclusive; x = no result shown; [ ] = remark or other dose.

SMILES | Env fusion inh | miR-122 sensor | Cneo AK release | INS-1E GSIS act | Ecoli rRNA inh | CFTR F508del cor | AID977621 | AID977628
O=C(/C=C/c1ccccc1Cl)NCc1ccccc1 | -25 | -1 | -4 | -20 | x | x | x | x
O=C(Nc1ccc(Cl)c(Cl)c1)N[C@@H]1CC[C@@H](CCn2cc(C3CCCCC3)nn2)O[C@H]1CO | -5[16.7 µM] | x | -1 | -43 | -42* | -1 | u | u
O=C(O)CCn1c(SCc2cccc3ccccc23)nc2ccccc21 | 6 | 6 | 3 | -8 | -16* | x | -11 | u
CCN(C[C@H]1N[C@@](Cc2ccccc2)(C(=O)OC)[C@H]2C(=O)N(Cc3ccccc3)C(=O)[C@@H]12)S(=O)(=O)c1ccc(OC)cc1 | -103 | -2 | -2 | -20 | 10 | 2 | x | x
CCc1ccc2nc(SCC(=O)Nc3ccccc3N3CCOCC3)c(C#N)cc2c1 | -26 | 14 | x | 15 | -30* | 2 | -11 | -4
Cc1ccc(NS(=O)(=O)c2cc(C(=O)N3CCc4ccccc4C3)ccc2Cl)cc1 | x | 25 | -1 | -36 | -29* | -1 | -21 | x
O=C(NCC[C@H]1CC[C@@H](NS(=O)(=O)c2ccc(F)cc2)[C@@H](CO)O1)Nc1ccc(F)cc1 | 39[16.7 µM] | x | -6 | -14 | -5 | 1 | x | x
Oc1ccc(-c2nccc(-c3ccc(Cl)cc3)n2)cc1 | -17 | x | x | 9 | 2 | x | x | x
OC(CNc1ccnc2cc(Cl)ccc12)CNC1CCCCC1 (centres undefined) | 2 | -15 | x | x | x | x | x | x
O=C(Nc1ccc(Cl)cc1)N1C[C@H]2[C@@H](c3ccccc31)[C@@H](CO)N2C(=O)c1ccccn1 | x | 25[16.7 µM] | -4 | -14 | -23* | 0 | -6.3 | x
Cc1noc(C)c1NC(=O)Nc1ccc2c(c1)C(=O)N([C@@H](C)CO)C[C@@H](C)[C@@H](CN(C)C(=O)Nc1ccc3c(c1)OCO3)OCCCC[C@@H](C)O2 | 23[16.7 µM] | 4[16.7 µM] | 1 | 19 | -1 | 0 | -0.24 | u
O=C(Cn1c(C(=O)NCc2ccco2)cc2sccc21)c1ccccc1 | x | -1 | -1 | -14 | -23* | -1 | -21 | u
CC(NC(=S)NC(=O)c1ccccc1)c1ccccc1 (centres undefined) | 5 | 4 | 32 | -16 | -14 | 1 | x | x
COc1ccc(-c2nc3c(C)cc(Br)cn3c2Cc2ccc(C)cc2)cc1OC | -24 | 7 | -1 | -7 | -6.1* | 7 | x | u
Cc1noc(C)c1S(=O)(=O)Nc1ccc2c(c1)C(=O)N([C@H](C)CO)C[C@@H](C)[C@H](CN(C)C(=O)CCC(F)(F)F)OCCCC[C@@H](C)O2 | -17[16.7 µM] | -6[16.7 µM] | 0 | 0 | 0 | 3 | x | x
COc1cccc(NC(=O)COC(=O)Cc2ccccc2[N+](=O)[O-])c1 | -5 | -4 | -2 | 14 | -17* | -1 | x | u
O=C(C[C@@H]1C=C[C@H](NC(=O)Nc2ccc3c(c2)OCO3)[C@@H](CO)O1)NCc1ccc(F)cc1 | -3[16.7 µM] | x | 8 | -3 | 0 | -1 | x | x
Cc1noc(C)c1S(=O)(=O)Nc1ccc2c(c1)C(=O)N([C@@H](C)CO)C[C@@H](C)[C@@H](CN(C)S(=O)(=O)c1ccc(F)cc1)O2 | -10[16.7 µM] | 9[16.7 µM] | x | -7 | -3 | -1 | x | x
COc1ccc2nc(SCC(=O)Nc3ccccc3)[nH]c2c1 | -5 | x | x | -19 | -20* | x | -21 | x
O=C(CN(c1ccc(F)cc1)S(=O)(=O)c1ccccc1)Nc1ccccc1C(=O)O | -5 | 0 | x | 16 | -27* | -2 | -13 | x
CC(C)Oc1cccc(C(=O)C2CCCN(Cc3ccc4nonc4c3)C2)c1 (centres undefined) | 14 | x | x | -26 | -29* | 2 | u | x
O=S(=O)(Cc1ccccc1)N1CCCCN2[C@@H](CO)[C@H](c3ccc(C#Cc4ccccc4)cc3)[C@@H]2C1 | x | 0[16.7 µM] | 55 | -18 | -47* | -2 | x | u
COc1cccc(S(=O)(=O)N2CCCCN3[C@H](CO)[C@@H](c4ccc(C#CC(C)C)cc4)[C@H]3C2)c1 | x | -27[16.7 µM] | 6 | -27 | -47* | 1 | x | u
Cc1nnc(NC(=O)c2ccc(S(=O)(=O)N3CC(C)OC(C)C3)cc2)o1 (centres undefined) | -5 | -1 | -1 | 23 | -11 | 0 | x | x
CCC(=O)Nc1ccc2c(c1)C(=O)N(C)C[C@H](OC)[C@H](C)CN(C(=O)C1CC1)[C@@H](C)CO2 | x | x | 10 | -2 | -1 | 0 | x | x
SMILES | Env fusion inh | miR-122 sensor | Cneo AK release | INS-1E GSIS act | Ecoli rRNA inh | CFTR F508del cor | AID977621 | AID977628
CC(=O)c1ccc(Sc2ccccc2N)c([N+](=O)[O-])c1 | -10 | -5 | 0 | 13 | -16* | -2 | x | -13
Cc1ccc(-n2cc(CNCCN3CCOC3=O)c(-c3ccc(F)cc3)n2)cc1 | 1 | x | -3 | -11 | -18* | 1 | -14 | u
Cc1nonc1C1CCCN1C(=O)c1cc(COc2ccc(F)cc2F)on1 (centres undefined) | -74 | x | x | 1 | -27* | 1 | u | x
COc1cc(-c2csc(C)n2)ccc1O | x | 6 | 0 | x | x | x | x | x
CC[C@H]1C/C=C\C[C@@H](c2ccccc2)NC(=O)CCC(=O)N1 | x | x | x | 10 | 6 | x | x | x
Cc1ccc(S(=O)(=O)N2CCN(C(=O)COC(=O)c3ccc(C(C)(C)C)cc3)CC2)c(C)c1 | 28 | -4 | -2 | -5 | 6 | -1 | x | x
O=C(CC1CC1)N1CC2(C1)[C@@H](c1ccccc1)[C@H](CO)N2CC1CCOCC1 | x | x | x | 9 | 2 | -2 | x | x
CNC[C@H]1OCCCC[C@@H](C)Oc2ccc(NC(=O)Nc3cccc4ccccc34)cc2C(=O)N([C@@H](C)CO)C[C@H]1C | -34[16.7 µM] | -3[16.7 µM] | 4 | -4 | -25* | -1 | x | u
CC[C@@]1(C(=O)OC)N[C@H](CN(C)C(=O)Nc2ccc(C(F)(F)F)cc2)[C@@H]2C(=O)N(C)C(=O)[C@@H]21 | -103 | x | 0 | 8 | 7 | -3 | x | x
Cc1ccc2nc(-c3ccc(Cl)cc3)c(Cc3ccccc3C(F)(F)F)n2c1 | -10 | 22 | -1 | 2 | -16* | -2 | -2.3 | -2.8
Cc1cc(NC(=O)NC(=O)c2cccc(OC(F)(F)C(F)F)c2)n[nH]1 | -51 | 1 | -1 | x | x | x | x | x
C[C@@H]1CCCCO[C@H](CN(C)C(=O)CCCN(C)C)[C@@H](C)CN([C@@H](C)CO)C(=O)c2cc(NC(=O)Nc3cccc4ccccc34)ccc2O1 | -2[16.7 µM] | 1[16.7 µM] | 7 | -18 | -39* | -3 | -8.1 | u

Bioassay records (PubChem)
